Results reported in ChEMBL document CHEMBL3856206, “Nitroimidazole carboxamides as antiparasitic agents targeting Giardia lamblia, Entamoeba histolytica and Trichomonas vaginalis” (Eur J Med Chem, 2016).
The source made the active and inactive calls. No cut-off for these calls is given here.

Columns and labels:
[1] = test system: Entamoeba histolytica; assay: Potency index, ratio of metronidazole EC50 to compound EC50 for metronidazole sensitive Entamoeba histolytica HM-1:IMSS trophozoites; assay type: functional
[2] = Selectivity index, ratio of CC50 for human HepG2 cells to EC50 for metronidazole sensitive Giardia lamblia WB trophozoites
[3] = Selectivity index, ratio of CC50 for HEK293 cells to EC50 for metronidazole sensitive Giardia lamblia WB trophozoites
[4] = Cytotoxicity against HEK293 cells assessed as cell growth inhibition after 24 hrs by resazurin assay; assay type: toxicity, cell-based; details: human
How it was run: (§1)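 HEK293 (3000/well) and HepG2 (5000/well) cells cultured 24 h in DMEM with 10% FBS at 37 °C, 5% CO2. Compound dilution series added, top concentration 100 μM, 0.5% final DMSO, for 24 h. Then 5 μM resazurin added for 2 h at 37 °C. 1% Triton X-100 served as the lysis control.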

[5] = Cytotoxicity against human HepG2 cells assessed as cell growth inhibition after 24 hrs by resazurin assay; assay type: toxicity, cell-based; how it was run: as §1
[6] = test system: Clostridioides difficile; assay: Antiparasitic activity against Clostridium difficile NAP1/027 ATCC BAA-1803 after 24 hrs by broth microdilution method; assay type: functional; details: NAP1/027 ATCC BAA-1803, 24 h
How it was run: (§2)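 C. difficile 630 and NAP1/027 grown anaerobically overnight in BHIS at 37 °C, diluted 40-fold, grown ~4.5 h to mid-log (OD600 0.4–0.6). Final inoculum 5 × 10^5 CFU/mL in BHIS against two-fold dilutions, 64 to 0.03 μg/mL, 3% maximum DMSO, in pre-reduced plates (5% H2, 10% CO2, 85% N2). Incubated 24 h at 37 °C. MIC is the lowest concentration without visible growth. Median of replicates reported.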

[7] = Antiparasitic activity against metronidazole sensitive Clostridium difficile 630 ATCC BAA-1382 after 24 hrs by broth microdilution method; assay type: functional, Clostridioides difficile 630; details: Clostridioides difficile, ATCC BAA-1382, 24 h; how it was run: as §2
[8] = test system: Entamoeba histolytica; assay: Antiparasitic activity against metronidazole sensitive Entamoeba histolytica HM-1:IMSS trophozoites after 24 to 48 hrs under anaerobic conditions by Celltiter-Glo assay; assay type: functional
How it was run: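 Axenic log-phase trophozoites in TYI-S-33 with penicillin and streptomycin, 5000 parasites per well. Tested over a final 8-point three-fold series, 0.01–25 μM. Incubated 24–48 h at 37 °C in anaerobe gas pouches. Viable cells measured by ATP bioluminescence (CellTiter-Glo) in triplicate to give EC50.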

[9] = Metabolic stability in human liver microsomes assessed as compound remaining at 5 uM after 2 hrs in presence of NADPH by LC/MS/MS analysis; assay type: ADME; details: read-out: Stability
[10] = test system: Giardia intestinalis; assay: Potency index, ratio of metronidazole EC50 to compound EC50 for metronidazole resistant Giardia lamblia 713M3 trophozoites; assay type: functional, Giardia duodenalis
[11] = test system: Giardia intestinalis; assay: Potency index, ratio of metronidazole EC50 to compound EC50 for metronidazole sensitive Giardia lamblia WB trophozoites; assay type: functional, Giardia duodenalis
[12] = Protein binding in human plasma at 5 uM after 30 min by ultrafiltration method; assay type: ADME, cell-free; details: 0.5 h
[13] = test system: Giardia intestinalis; assay: Antiparasitic activity against metronidazole sensitive Giardia lamblia WB trophozoites assessed as morphological alterations at 3 times EC50 after 48 hrs under anaerobic conditions by phase contrast microscopic analysis; assay type: functional; details: Giardia duodenalis

SMILES	Ratio CC50/EC50 [2]	Ratio CC50/EC50 [3]	further results
CN(C)C(=O)c1ncc([N+](=O)[O-])[nH]1	>12	>12	Ratio EC50 [1]: 2 - 3
CN(CCO)C(=O)c1ncc([N+](=O)[O-])[nH]1	>4	>4	
CN(C)C(=O)c1nc([N+](=O)[O-])cn1Cc1ccc(OC(F)(F)F)cc1	>37	>37	
O=C(NCc1cccc(OC(F)(F)F)c1)c1ncc([N+](=O)[O-])[nH]1	>500	>500	
Cn1c([N+](=O)[O-])cnc1C(=O)NC1CC1	>29	>29	
CNC(=O)c1ncc([N+](=O)[O-])[nH]1	>10	>10	
Cc1ccc(CCNC(=O)c2ncc([N+](=O)[O-])n2C)cc1	>36	>36	
NC(=O)c1nc([N+](=O)[O-])cn1Cc1cccc(OC(F)(F)F)c1	>12	>12	
NC(=O)c1nc([N+](=O)[O-])cn1CC1CC1			CC50 at 24 h [4]: > 100 µM; CC50 at 24 h [5]: > 100 µM; MIC [6]: > 64 µg/mL; MIC [7]: > 64 µg/mL; EC50 ([8]; read-out: EC50): > 50 µM; EC50 ([8]; read-out: pEC50 (converted)): > 50.1 µM
Cc1ncc([N+](=O)[O-])n1CCO [METRONIDAZOLE]			remaining at 2 h, 5 µM [9]: 100%
Cn1c([N+](=O)[O-])cnc1C(=O)NCc1ccccn1	>63	>63	Ratio EC50 [10]: 3 - 12; Ratio EC50 [11]: 4
Cc1ccc(CCNC(=O)c2ncc([N+](=O)[O-])[nH]2)cc1	>1000	>1000	Ratio EC50 [1]: 2 - 3
CNC(=O)c1nc([N+](=O)[O-])cn1Cc1ccc(OC(F)(F)F)cc1	>29	>29	
CCOC(=O)c1nc([N+](=O)[O-])cn1Cc1ccc(OC(F)(F)F)cc1	>17	>17	
O=C(NCc1ccccn1)c1ncc([N+](=O)[O-])[nH]1	>14	>14	
Cn1c([N+](=O)[O-])cnc1C(=O)N1CCCC1	>34	>34	Ratio EC50 [10]: 3 - 12

SMILES	Ratio CC50/EC50 [2]	Ratio CC50/EC50 [3]	further results
O=C(c1ncc([N+](=O)[O-])[nH]1)N1CCCC1	>29	>29	
O=C(NC1CC1)c1ncc([N+](=O)[O-])[nH]1	>20	>20	
NC(=O)c1nc([N+](=O)[O-])cn1Cc1ccccn1	>3.7	>3.7	
O=C(NCc1ccc(F)cc1)c1ncc([N+](=O)[O-])[nH]1	>250	>250	PPB [12]: > 99%; remaining at 2 h, 5 µM [9]: 94%; Activity [13]: Active
CC(NC(=O)c1ncc([N+](=O)[O-])n1C)c1ccc(F)cc1 (stereo unspecified)	>34	>34	Ratio EC50 [10]: 3 - 12
O=C(c1ncc([N+](=O)[O-])[nH]1)N1CCOCC1	>11	>11	remaining at 2 h, 5 µM [9]: 100%
O=C(NC1CCCCC1)c1ncc([N+](=O)[O-])[nH]1	>167	>167	Ratio EC50 [1]: 2 - 3
O=C(NCc1ccc(OC(F)(F)F)cc1)c1ncc([N+](=O)[O-])[nH]1		>500	
NNC(=O)c1nc([N+](=O)[O-])cn1Cc1ccc(OC(F)(F)F)cc1	>13	>13	
O=C(NO)c1nc([N+](=O)[O-])cn1Cc1ccc(OC(F)(F)F)cc1	>20		
CC(NC(=O)c1ncc([N+](=O)[O-])[nH]1)c1ccc(F)cc1 (stereo unspecified)	>250	>250	Ratio EC50 [1]: 2 - 3
Cn1c([N+](=O)[O-])cnc1C(=O)NC1CCCCC1	>20	>20	Ratio EC50 [10]: 3 - 12
CN(C)C(=O)c1ncc([N+](=O)[O-])n1C	>42	>42	
Cn1c([N+](=O)[O-])cnc1C(=O)N1CCOCC1	>63	>63	Ratio EC50 [11]: 4; remaining at 2 h, 5 µM [9]: 97%
NC(=O)c1nc([N+](=O)[O-])cn1Cc1ccc(OC(F)(F)F)cc1	>22	>22	
Cn1c([N+](=O)[O-])cnc1C(=O)NCc1ccc(F)cc1	>29	>29	remaining at 2 h, 5 µM [9]: 88%
